According to ChEMBL document CHEMBL3813689, “Discovery of Potent Benzofuran-Derived Diapophytoene Desaturase (CrtN) Inhibitors with Enhanced Oral Bioavailability for the Treatment of Methicillin-Resistant Staphylococcus aureus (MRSA) Infections” (J Med Chem, 2016):
pIC50: −log10 of the molar value.

Assays:
[1] = target: Voltage-gated inwardly rectifying potassium channel KCNH2 (Homo sapiens, UniProt Q12809); assay: Inhibition of human ERG expressed in CHO cells by Qpatch-clamp method; format: cell-based
Staphylococcus aureus [2] = assay: Sensitization of Staphylococcus aureus USA300 LAC to immune clearance in human whole blood assessed as reduction in bacterial survival at 1 uM […] relative to control; format: functional
Staphylococcus aureus [3] = assay: Sensitization of Staphylococcus aureus Newman to immune clearance in human whole blood assessed as bacterial survival at 1 uM measured after 24 hrs (reference value: 26.7%); format: functional
[4] = Oral bioavailability in Sprague-Dawley rat at 10 mg/kg administered as single dose; format: ADME, organism-based; details: in vivo
Summary of the method: (§1)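 Male SD rats, 3 per group, single iv 5 mg/kg or oral 10 mg/kg. Blood sampled 0.083 (iv only), 0.25, 0.5, 1, 2, 4, 6, 8, 24 h postdose; plasma separated at 4 °C, stored −80 °C, analysed within 1 week. Parameters from plasma concentration-time data; F from dose-normalized AUC, oral vs iv.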

Staphylococcus aureus [5] = assay: Antibacterial activity against Staphylococcus aureus Mu50 infected Balb/c mouse assessed as reduction of bacterial survival in kidney at 5.2 mg, ip bid administered for 4.5 days followed by bacterial infection measured after 5 days; format: functional
Staphylococcus aureus [6] = assay: Antibacterial activity against Staphylococcus aureus Newman infected Balb/c mouse assessed as reduction of bacterial survival in kidney at 5.2 mg, ip bid administered for 4.5 days followed by bacterial infection measured after 5 days; format: functional
Summary of the method: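 Female BALB/c mice, 6–8 weeks, dosed ip with compound in sterile water once and every 12 h for 108 h; water vehicle controls. Challenged 12 h after first dose with 1 × 10^7 CFU Newman by retro-orbital injection. Kidneys and hearts homogenised in PBS/0.1% Triton X-100 and plated on TSA for CFU. n = 13 mice; two-tailed Mann-Whitney.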

Staphylococcus aureus [7] = assay: Suppression in growth of methicillin-resistant Staphylococcus aureus USA300 LAC at 0.2 mM measured after overnight incubation by spectrophotometric method; format: organism-based; details: 200 µM
Summary of the method: (§2)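 Compound from 20 mM DMSO stock diluted in TSB to final 0.2 or 0.05 mM; DMSO growth controls; paraffin overlay. Overnight cultures inoculated to final OD600 ≈ 0.05; incubated at 37 °C overnight with OD600 read every 30 min.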

Staphylococcus aureus [8] = assay: Inhibition of staphyloxanthin pigment formation in Staphylococcus aureus Newman after 48 hrs by spectrophotometric method; format: functional, organism-based
Summary of the method: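 Compounds as 20 mM DMSO stocks, serial 2-fold dilutions in DMSO; 40 µL added to 4 mL TSB culture, 37 °C for 48 h, in triplicate. Cells washed twice with PBS, pigment extracted with methanol, OD450 measured; IC50 from dose-response curve fit of OD data.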

Staphylococcus aureus [9] = assay: Suppression in growth of methicillin-resistant Staphylococcus aureus USA400 MW2 at 0.05 mM measured after overnight incubation by spectrophotometric method; format: organism-based; details: 50 µM; summary of the method: as §2
[10] = target: T1, 4,4'-diapophytoene desaturase (4,4'-diaponeurosporene-forming) (Staphylococcus aureus (strain Newman), UniProt O07855); assay: Inhibition of Staphylococcus aureus Newman 6His-tagged CrtN expressed in Escherichia coli BL21(DE3) using diapophytoene as substrate assessed as pigment formation after overnight incubation by spectrophotometric method; set-up: species or system Staphylococcus aureus subsp. aureus str. Newman
T1 sequence (O07855 whole entry): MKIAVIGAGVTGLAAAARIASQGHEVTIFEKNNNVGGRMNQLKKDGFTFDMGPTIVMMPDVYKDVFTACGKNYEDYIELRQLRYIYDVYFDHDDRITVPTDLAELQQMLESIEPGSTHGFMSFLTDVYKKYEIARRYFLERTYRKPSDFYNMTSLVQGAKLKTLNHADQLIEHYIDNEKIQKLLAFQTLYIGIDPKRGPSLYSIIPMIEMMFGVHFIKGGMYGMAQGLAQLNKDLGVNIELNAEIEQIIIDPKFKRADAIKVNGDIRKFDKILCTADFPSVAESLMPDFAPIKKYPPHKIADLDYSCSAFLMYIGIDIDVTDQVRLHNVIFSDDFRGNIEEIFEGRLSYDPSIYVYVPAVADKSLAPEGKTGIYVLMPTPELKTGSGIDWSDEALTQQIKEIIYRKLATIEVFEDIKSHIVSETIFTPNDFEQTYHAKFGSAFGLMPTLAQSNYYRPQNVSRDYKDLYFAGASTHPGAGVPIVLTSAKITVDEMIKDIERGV
Summary of the method: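 Lysate of E. coli BL21(DE3) expressing 6His-CrtN (IPTG 0.5 mM, 16 °C overnight), ~1.41 mg CrtN per reaction, with diapophytoene–phosphatidylcholine emulsion in 0.02 M HEPES pH 7.5 plus FAD. Anaerobic via glucose oxidase 20 U/mL, catalase 20000 U/mL, glucose 2 mM (final). Started with lysate, overnight at 37 °C; triplicate.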

[11] = test system: Trichophyton mentagrophytes; assay: Antifungal activity against Trichophyton mentagrophytes measured after 7 days by serial dilution method; format: functional
Summary of the method: (§3)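 Broth serial dilution MIC per NCCLS in RPMI 1640 buffered with 0.165 M MOPS; compounds in DMSO diluted in medium. Dermatophytes incubated at 28 °C, read at 7 days. MIC taken as lowest concentration giving ≥80% growth inhibition versus control (turbidity).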

Staphylococcus aureus [12] = assay: Antibacterial activity against Staphylococcus aureus Mu50 infected Balb/c mouse assessed as reduction of bacterial survival in liver at 1.3 mg, ip bid administered for 4.5 days followed by bacterial infection measured after 5 days; format: functional
Staphylococcus aureus [13] = assay: Sensitization of methicillin-resistant Staphylococcus aureus USA400 MW2 to H2O2 assessed as bacterial survival at 1 uM measured after 24 hrs (reference value: 11.7%); format: functional; details: MW2, 24 h
Staphylococcus aureus [14] = assay: Sensitization of Staphylococcus aureus Newman to immune clearance in human whole blood assessed as reduction in bacterial survival at 1 uM […] relative to control; format: functional
Staphylococcus aureus [15] = assay: Inhibition of staphyloxanthin pigment formation in methicillin-resistant Staphylococcus aureus USA400 MW2 after 48 hrs by spectrophotometric method; format: functional, organism-based; details: MW2, 48 h
Summary of the method: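 MRSA grown in 4 mL TSB with 40 µL compound (2-fold serial dilutions from 20 mM DMSO stock) at 37 °C for 48 h, triplicate. Cells washed twice in PBS, pigment extracted with methanol, OD450 measured; IC50 from dose-response fit.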

Staphylococcus aureus [16] = assay: Suppression in survival of methicillin-resistant Staphylococcus aureus USA300 LAC at 0.2 mM measured after overnight incubation by spectrophotometric method; format: ADME, organism-based; details: 200 µM; summary of the method: as §2
Nannizzia gypsea = assay: Antifungal activity against Microsporum gypseum measured after 7 days by serial dilution method; format: functional; summary of the method: as §3
Rattus norvegicus = assay: Dose normalized AUC (0 to infinity) in Sprague-Dawley rat at 5 mg/kg, iv administered as single dose; format: ADME, organism-based; details: in vivo; summary of the method: as §1
Trichophyton rubrum = assay: Antifungal activity against Trichophyton rubrum measured after 7 days by serial dilution method; format: functional; summary of the method: as §3
Staphylococcus aureus [17] = assay: Sensitization of Staphylococcus aureus Newman to H2O2 assessed as bacterial survival at 1 uM measured after 24 hrs (reference value: 36.2%); format: functional

Sequence of Voltage-gated inwardly rectifying potassium channel KCNH2 (Q12809 whole entry): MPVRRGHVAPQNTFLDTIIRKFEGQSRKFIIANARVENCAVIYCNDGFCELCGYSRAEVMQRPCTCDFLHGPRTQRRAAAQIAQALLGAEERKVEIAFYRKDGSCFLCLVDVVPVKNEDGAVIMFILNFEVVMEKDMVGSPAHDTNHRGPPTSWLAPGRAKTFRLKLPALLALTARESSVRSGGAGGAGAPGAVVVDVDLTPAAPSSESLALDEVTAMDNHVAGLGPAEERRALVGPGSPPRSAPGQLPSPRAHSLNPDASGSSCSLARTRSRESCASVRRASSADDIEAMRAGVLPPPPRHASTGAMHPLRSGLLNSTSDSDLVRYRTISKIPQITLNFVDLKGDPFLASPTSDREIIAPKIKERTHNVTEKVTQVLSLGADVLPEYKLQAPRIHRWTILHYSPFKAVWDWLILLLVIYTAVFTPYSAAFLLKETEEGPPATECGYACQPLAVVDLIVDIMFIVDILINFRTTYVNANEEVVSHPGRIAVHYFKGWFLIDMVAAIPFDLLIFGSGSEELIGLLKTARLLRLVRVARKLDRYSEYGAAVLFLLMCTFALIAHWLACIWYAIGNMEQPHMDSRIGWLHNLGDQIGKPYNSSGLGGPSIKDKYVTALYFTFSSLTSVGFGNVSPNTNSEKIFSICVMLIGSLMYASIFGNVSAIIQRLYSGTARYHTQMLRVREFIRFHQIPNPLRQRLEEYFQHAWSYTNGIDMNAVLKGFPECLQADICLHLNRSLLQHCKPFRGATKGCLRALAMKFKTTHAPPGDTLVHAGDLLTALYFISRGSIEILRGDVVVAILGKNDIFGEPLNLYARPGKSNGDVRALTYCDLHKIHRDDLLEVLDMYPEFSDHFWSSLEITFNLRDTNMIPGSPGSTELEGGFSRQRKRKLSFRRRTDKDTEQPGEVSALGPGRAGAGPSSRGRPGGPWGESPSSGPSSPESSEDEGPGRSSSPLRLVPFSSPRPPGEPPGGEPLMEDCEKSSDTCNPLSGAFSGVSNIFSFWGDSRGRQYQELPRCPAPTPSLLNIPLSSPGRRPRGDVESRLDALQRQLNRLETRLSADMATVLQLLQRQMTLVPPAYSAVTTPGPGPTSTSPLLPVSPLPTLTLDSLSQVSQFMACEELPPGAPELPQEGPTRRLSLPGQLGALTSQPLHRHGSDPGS

**Q.** With `CN(C/C=C/c1ccc(C(F)(F)F)cc1)Cc1cccc2ccoc12.Cl` as the molecule, how does the pIC50 [1] read?
**A.** 5.43

**Q.** And the “fold change (FC)” value (Staphylococcus aureus [2])?
**A.** 10

**Q.** And the survival at 1 µM (Staphylococcus aureus [3])?
**A.** 0.8%

**Q.** What about the bioavailability [4] of the same molecule?
**A.** 42.2%

**Q.** What about the Activity (Staphylococcus aureus [5]) of the same molecule?
**A.** 1.11 deltalog10CFU

**Q.** And the Activity (Staphylococcus aureus [6])?
**A.** 0.85 deltalog10CFU

**Q.** And the Activity (Staphylococcus aureus [7])?
**A.** Non-toxic

**Q.** What about the pIC50 (Staphylococcus aureus [8]) of the same molecule?
**A.** 8.41

**Q.** And the Activity (Staphylococcus aureus [9])?
**A.** Non-toxic

**Q.** And the pIC50 [10]?
**A.** 6.47

**Q.** And the “MIC=<80” value [11]?
**A.** >64 µg/mL

**Q.** And the Activity (Staphylococcus aureus [12])?
**A.** 2.94 deltalog10CFU

**Q.** And the survival at 1 µM (Staphylococcus aureus [13])?
**A.** 0.6%

**Q.** And the “fold change (FC)” value (Staphylococcus aureus [14])?
**A.** 33

**Q.** And the pIC50 (Staphylococcus aureus [15])?
**A.** 8.26

**Q.** And the Activity (Staphylococcus aureus [16])?
**A.** Non-toxic

**Q.** What about the “MIC80 (lowest concentration giving ≥80% growth inhibition)” value (Nannizzia gypsea) of the same molecule?
**A.** 32 µg/mL

**Q.** And the AUC/dose (Rattus norvegicus)?
**A.** 1299.47 ng/mL.hr/(mg/kg)

**Q.** What about the MIC80 (Trichophyton rubrum) of the same molecule?
**A.** 16 µg/mL

**Q.** What about the survival at 1 µM (Staphylococcus aureus [17]) of the same molecule?
**A.** 1.2%
